In brackets after ≈: the same amount, converted by molar mass.
Tests used:
IGROV-1 = test: Antiproliferative activity against human IGROV1 cells; assay type: functional
In short: (§1)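 Profiled in the National Cancer Institute 60 cancer cell line screen. Reported GI50 is the concentration giving 50% growth inhibition, TGI the concentration giving total growth inhibition, and LC50 the concentration giving 50% net cell killing. Values are averages ± SEM from two independent determinations.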

OVCAR-8 = test: Antiproliferative activity against human OVCAR8 cells; assay type: functional; in short: as §1
CCRF-CEM = test: Antiproliferative activity against human CCRF-CEM cells; assay type: functional; in short: as §1
OVCAR-5 = test: Antiproliferative activity against human OVCAR5 cells; assay type: functional; in short: as §1
SK-MEL-5 = test: Antiproliferative activity against human SK-MEL-5 cells; assay type: functional; in short: as §1
HCT-15 = test: Antiproliferative activity against human HCT15 cells; assay type: functional; in short: as §1
MDA-MB-231 = test: Antiproliferative activity against human MDA-MB-231 cells; assay type: functional; in short: as §1
HL-60(TB) = test: Antiproliferative activity against human HL-60(TB) cells; assay type: functional
In short: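 Tested in the NCI 60 human cancer cell line panel. GI50 is the concentration giving 50% growth inhibition; TGI (total growth inhibition) and LC50 (50% net cell killing) were also derived. Values are the mean ± SEM of two independent determinations.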

OVCAR-4 = test: Antiproliferative activity against human OVCAR4 cells; assay type: functional; in short: as §1
A498 = test: Antiproliferative activity against human A498 cells; assay type: functional; in short: as §1
[1] = Apparent permeability of the compound from basolateral to apical side in human Caco2 cells; assay type: ADME, cell-based; details: Caco-2
M14 = test: Antiproliferative activity against human M14 cells; assay type: functional; in short: as §1
OVCAR-3 = test: Antiproliferative activity against human OVCAR3 cells; assay type: functional; in short: as §1
[2] = Antiproliferative activity against human Hs 578T cells; assay type: functional; in short: as §1
[3] = Antiproliferative activity against human NCI-ADR-RES cells; assay type: functional; in short: as §1
NCI-H522 = test: Antiproliferative activity against human NCI-H522 cells; assay type: functional; in short: as §1
ACHN = test: Antiproliferative activity against human ACHN cells; assay type: functional; in short: as §1
CAKI-1 = test: Antiproliferative activity against human Caki1 cells; assay type: functional; in short: as §1
SF-268 = test: Antiproliferative activity against human SF268 cells; assay type: functional; in short: as §1
T47D = test: Antiproliferative activity against human T47D cells; assay type: functional
In short: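 Run in the National Cancer Institute 60 cancer cell line panel. Read-outs: GI50, the concentration causing 50% growth inhibition; TGI, the concentration causing total growth inhibition; LC50, the concentration causing 50% net cell killing. Values are averages ± SEM from two independent determinations.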

[4] = Aqueous solubility of the compound; assay type: physicochemical; details: buffer
[5] = read-out: LC50 (the source's name)

C[C@H](NC(=O)[C@@H]1CSSC[C@@H](NC(=O)c2nc3ccccc3cc2O)C(=O)NCC(=O)N1C)c1ccccc1
TGI (IGROV-1): 12.9 µM | CC50 (IGROV-1; [5]): 37.6 µM | GI50 (OVCAR-8): 5.2 µM | TGI (OVCAR-8): 17.8 µM | CC50 (OVCAR-8; [5]): > 50 µM | GI50 (CCRF-CEM): 1.9 µM | TGI (CCRF-CEM): 10.5 µM | CC50 (CCRF-CEM; [5]): > 50 µM | GI50 (OVCAR-5): 5.2 µM | TGI (OVCAR-5): 12.6 µM | CC50 (OVCAR-5; [5]): 29.6 µM | GI50 (SK-MEL-5): 0.6 µM | TGI (SK-MEL-5): 3.8 µM | CC50 (SK-MEL-5; [5]): 15.6 µM | GI50 (HCT-15): 2.6 µM | TGI (HCT-15): 9.7 µM | CC50 (HCT-15; [5]): 25.9 µM | GI50 (MDA-MB-231): 1.9 µM | TGI (MDA-MB-231): 7.9 µM | CC50 (MDA-MB-231; [5]): 26 µM | GI50 (HL-60(TB)): 1.2 µM | TGI (HL-60(TB)): 5.1 µM | CC50 (HL-60(TB); [5]): 38.8 µM | GI50 (OVCAR-4): 8 µM | TGI (OVCAR-4): 18.4 µM | CC50 (OVCAR-4; [5]): 42.4 µM | GI50 (A498): 15 µM | TGI (A498): 33.5 µM | CC50 (A498; [5]): > 50 µM | Papp B→A [1]: 0.062 ×10⁻⁶ cm/s | GI50 (M14): 0.3 µM | TGI (M14): 10.3 µM | CC50 (M14; [5]): > 50 µM | GI50 (OVCAR-3): 0.6 µM | TGI (OVCAR-3): 1.4 µM | CC50 (OVCAR-3; [5]): 3.1 µM | GI50 [2]: 11.3 µM | TGI [2]: 34.5 µM | CC50 [2, 5]: > 50 µM | GI50 [3]: 11 µM | TGI [3]: > 50 µM | CC50 [3, 5]: > 50 µM | GI50 (NCI-H522): 3.6 µM | TGI (NCI-H522): 10.5 µM | CC50 (NCI-H522; [5]): 29.1 µM | GI50 (ACHN): 4.9 µM | TGI (ACHN): 13 µM | CC50 (ACHN; [5]): 31.5 µM | GI50 (CAKI-1): 7.3 µM | TGI (CAKI-1): 18.5 µM | CC50 (CAKI-1; [5]): 47.4 µM | GI50 (SF-268): 0.4 µM | TGI (SF-268): 11.1 µM | CC50 (SF-268; [5]): 35.6 µM | GI50 (T47D): 1.1 µM | TGI (T47D): 3.8 µM | CC50 (T47D; [5]): 24.8 µM | solubility [4]: 4.5 µg/mL (≈ 7.93 µM)

— ChEMBL document CHEMBL3632499, “Synthesis and Antiproliferative Activity Evaluation of the Disulfide-Containing Cyclic Peptide Thiochondrilline C and Derivatives” (J Nat Prod, 2015)
